From PubChem
TNAP inh no acc = human TNAP enzyme inhibitors, primary screen, biochemical, luminescent, no phosphate acceptor, uHTS; Alkaline phosphatase, tissue-nonspecific isozyme (Homo sapiens), P05186; purified TNAP, CDP-star luminescence, 30 min; inhibition, % at 20 µM; 200,000 compounds, 0.26% hits; AID 1012, 2008;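 active means tissue-nonspecific alkaline phosphatase inhibition above about 50% at 20 µM in the single-dose screen, limit read from the data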
Target sequence (P05186 whole entry, looked up): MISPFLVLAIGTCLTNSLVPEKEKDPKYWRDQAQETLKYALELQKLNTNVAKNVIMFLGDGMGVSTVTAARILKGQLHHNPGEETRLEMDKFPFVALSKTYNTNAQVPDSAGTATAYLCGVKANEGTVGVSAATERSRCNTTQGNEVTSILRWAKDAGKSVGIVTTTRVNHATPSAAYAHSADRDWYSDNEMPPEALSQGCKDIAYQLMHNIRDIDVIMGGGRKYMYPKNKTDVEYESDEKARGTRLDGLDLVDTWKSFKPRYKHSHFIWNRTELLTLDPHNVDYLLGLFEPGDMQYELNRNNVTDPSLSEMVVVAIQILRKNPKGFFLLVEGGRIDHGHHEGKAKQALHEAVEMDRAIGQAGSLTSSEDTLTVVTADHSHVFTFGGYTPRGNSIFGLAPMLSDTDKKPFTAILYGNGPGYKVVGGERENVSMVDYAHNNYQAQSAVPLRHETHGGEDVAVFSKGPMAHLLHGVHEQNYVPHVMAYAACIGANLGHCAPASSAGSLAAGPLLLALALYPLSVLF
Calb biofilm kill = clotrimazole potentiators killing C. albicans biofilm, primary screen, 4-compound mixtures; C. albicans biofilm persisters + clotrimazole, fluorescence viability; primary screen in compound mixtures of four per well; inhibition, % at 7.6 µM; 120,000 compounds, 0.02% hits; AID 1242, 2008;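 active means inhibition above 30.3% in the primary screen of four-compound pools, then above 30% when the compound was retested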;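 further: compounds exposed to preformed 24 h biofilms for 48 h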
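System: C. albicans CAF4-2 wild-type biofilms; Medium: RPMI/MOPS medium, pH 7.0; Reagent: Clotrimazole, 50 µg/mL; Times: biofilm formation 24 h, compound exposure 48 h, 37 °C; Detection: 2-h Alamar Blue fluorescence, 535/590 nm excitation/emission; Evaluation: percent inhibition of biofilm viability.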
TNAP inh hiacc = human TNAP enzyme inhibitors, primary screen, biochemical, luminescent, high phosphate acceptor level, uHTS. Alkaline phosphatase, tissue-nonspecific isozyme (Homo sapiens), P05186. purified TNAP, CDP-star luminescence, 1 M DEA. inhibition, % at 20 µM. 200,000 compounds, 0.03% hits. AID 1135, 2008;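 active means over 50% inhibition of tissue-nonspecific alkaline phosphatase at 20 µM in the single-dose screen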
TNAP act hiacc = TNAP activators at high phosphate acceptor level, primary screen, biochemical, luminescence, uHTS | Alkaline phosphatase, tissue-nonspecific isozyme (Homo sapiens), P05186 | purified TNAP, CDP-star luminescence, 1 M DEA, 30 min; hits give high values; 0 = EDTA background, 1 = DMSO-only activity | activation factor at 20 µM | 200,000 tested, under 10 active;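 active means activation factor at least 2 at 20 µM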
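Dosing: 20 µM single point. System: human TNAP. Amount: TNAP 1/800 final. Incubation: 30 min, room temperature. Read-out: TNAP activation factor scaled between EDTA and DMSO control wells. Signal: luminescence from CDP-star hydrolysis. Medium: 1 M DEA, pH 9.8, Mg2+, Zn2+. Control set: EDTA negative control, DMSO positive control.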
Of the large screens only hits and unclear results are named; the others gave an inactive call. Compounds with a hit are over-represented: about 0.28% of the library has one in this group of screens.

COc1cccc(/C=N/NC(=O)c2cc(-c3cccn3C)n[nH]2)c1O	none
CC(C)(C)c1nc2ccccc2c2nnc(SCC(=O)Nc3nc4ccccc4s3)n12	TNAP inh hiacc 52 (no result: Calb biofilm kill)
Cc1nonc1N1CCN(Cc2cn[nH]c2-c2ccc3c(c2)OCO3)CC1	none
O=C(COc1ccccc1)NC1CCSC1=O (centres undefined)	none
c1ccc(-c2nc(CSc3n[nH]c(-c4cccs4)n3)cs2)cc1	TNAP inh no acc 60 (no result: Calb biofilm kill)
O=C1C2C3c4ccccc4C(c4ccccc43)C2C(=O)N1Cc1ccccn1 (centres undefined)	none
Cn1cccc1-c1cc(C(=O)N/N=C/C=C/c2ccccc2)[nH]n1	none
O=C(C1CCN(Cc2cn[nH]c2-c2ccc(F)cc2F)CC1)N1CCOCC1	TNAP inh no acc 51
COc1ccc(-c2[nH]ncc2CN(C)C(C)c2ccncn2)c(F)c1 (centres undefined)	TNAP inh no acc 63
COc1cccc(C(=O)N2CCN(Cc3cn[nH]c3-c3ccc(F)cc3F)CC2)c1	TNAP inh no acc 65
COc1ccc(/C=C/C(=O)c2ccc(C)c([N+](=O)[O-])c2)cc1O	none
OCCCC1CCCN(Cc2cn[nH]c2-c2ccc(F)cc2F)C1 (centres undefined)	TNAP inh no acc 53
Oc1ccc(O)c(Cc2nc3ccccc3s2)c1	TNAP inh no acc 61
COc1cc(/C=C/C(=O)c2ccc(C)c([N+](=O)[O-])c2)cc(OC)c1O	TNAP inh hiacc 59
O=C1CC(c2ccc(F)cc2)Sc2nc(C34CC5CC(CC(C5)C3)C4)nn21 (centres undefined)	TNAP inh no acc 86
Nc1nc(Cl)cc(N2CCC(c3cc(-c4ccc(Cl)cc4Cl)n[nH]3)CC2)n1	TNAP inh no acc 56 (no result: Calb biofilm kill)
CCOC(=O)C1(CCOc2ccccc2)CCN(Cc2cccc3nonc23)CC1	none
CCOc1cc(/C=C2\SC(=S)N(NC(=O)c3cccnc3)C2=O)ccc1O	TNAP inh hiacc 51
COc1cccc(/C=N/NC(=O)c2cc(-c3cccn3C)n[nH]2)c1	TNAP inh no acc 94 (no result: Calb biofilm kill)
Cc1ccccc1OCc1nnc2c3cnn(C)c3ncn12	TNAP inh no acc 55 (no result: Calb biofilm kill)
COC(=O)c1ccccc1NC(=O)CSc1n[nH]c(C)n1	none
CCN(Cc1ccncc1)Cc1cn[nH]c1-c1ccc(OC)cc1F	TNAP inh no acc 55
O=C1CC(c2ccc(F)cc2)Sc2ccccc2N1 (centres undefined)	none (no result: Calb biofilm kill)
CN1CCN(CC(=O)NN(Cc2ccccc2)c2ccccc2)CC1	none (no result: TNAP inh no acc, TNAP inh hiacc, TNAP act hiacc)
Nc1ncnc2nc(SCC(=O)N3CCN(c4ccccc4)CC3)[nH]c12	TNAP inh no acc 62 (no result: Calb biofilm kill)
Nc1nc(Cl)cc(N2CCCC2)n1	none
COc1cccc(CNC(=O)N[C@@H](C)C(=O)O)c1	none (no result: TNAP inh no acc, TNAP inh hiacc, TNAP act hiacc)
Cn1c(N)c(C(=O)CSc2nc(N)cc(N)n2)c(=O)n(C)c1=O	none
CCOC(=O)c1sc(NC(=O)CSc2n[nH]c(-c3ccccc3)n2)c(C#N)c1C	TNAP inh no acc 76 (no result: Calb biofilm kill)
CC(O)CNC(=O)Cc1cc(=O)[nH]c(=O)[nH]1 (centres undefined)	none (no result: TNAP inh no acc, TNAP inh hiacc, TNAP act hiacc)
Cc1ccccc1C(=O)NNC(=O)CSc1nc(-c2ccccc2)cc(=O)[nH]1	TNAP inh no acc 75
CC(C)c1ccc(C(=O)CSc2n[nH]c(-c3ccncc3)n2)cc1	none (no result: Calb biofilm kill)
Cn1cccc1CC(=O)N/N=C/C=C/c1ccco1	none
Cc1ccccc1OCc1nc2ccccc2c(=O)n1N	none (no result: Calb biofilm kill)
Cc1cc(C)n2[nH]c(=O)c(N=Nc3ccc(S(N)(=O)=O)cc3)c2n1	TNAP inh no acc 91
CN(C)c1ccc(/C=C(/C(=O)c2ccc(Cl)cc2Cl)n2cncn2)cc1	TNAP inh hiacc 55
Cc1ccc(N=Nc2c(=O)[nH]n3c(C)cc(C)nc23)cc1	none (no result: Calb biofilm kill)
COc1ccccc1N1CCN(C(=O)CSc2nc3ncnc(N)c3[nH]2)CC1	TNAP inh no acc 60 (no result: Calb biofilm kill)
Cc1ccc([N+](=O)[O-])cc1NCC(=O)NN	TNAP inh no acc 79
CS(=O)(=O)N(CC(=O)Nc1cc(Cl)ccc1Cl)c1ccccc1	none (no result: Calb biofilm kill)
